From ChEMBL document CHEMBL1155662, “New phloroglucinol derivatives from Hypericum papuanum” (2000)
≈ marks a conversion by molar mass, not a printed value.

Key:
Assay type in all cases: functional
Bacillus cereus = assay: Antibacterial activity against Bacillus cereus ATCC 10702 after 20 hrs by MTT assay; conditions: ATCC 10702, 20 h
Summary of the method: (§1)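 Twofold broth doubling-dilution in nutrient broth. Overnight 37 °C cultures diluted to about 10^5 cells/mL. Compounds from 1 mg/mL MeOH stocks were dried in the first wells, then redissolved in DMSO, broth and culture before serial dilution. Plates held 20 h at 37 °C in a moist atmosphere. 0.25% aqueous MTT was added and plates reincubated 4 h; violet turbid wells scored as living bacteria.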

Micrococcus luteus = assay: Antibacterial activity against Micrococcus luteus ATCC 9341 after 20 hrs by MTT assay; conditions: ATCC 9341, 20 h; summary of the method: as §1
[1] = test system: Staphylococcus epidermidis; assay: Antibacterial activity against Staphylococcus epidermidis ATCC 12228 after 20 hrs by MTT assay; conditions: ATCC 12228, 20 h; summary of the method: as §1

| SMILES | MIC (Bacillus cereus) | MIC (Micrococcus luteus) | MIC [1] |
| --- | --- | --- | --- |
| CC(C)C(=O)C1=C(O)[C@]2(C)C[C@H]3C(C)(C)CCC3(C1=O)C2=O [LALIBINONE E] | > 128 µg/mL | > 128 µg/mL | > 256 µg/mL |
| C=C(C)[C@@H]1CC23C(=O)C(C(=O)C(C)C)=C(O)[C@](C)(C[C@H]2C1(C)C)C3=O [LALIBINONE A] | 64 µg/mL (≈ 186 µM) | 64 µg/mL (≈ 186 µM) | 64 µg/mL (≈ 186 µM) |
| C=C(C)[C@@H]1CC23C(=O)[C@@](C)(C[C@H]2C1(C)C)C(=O)C(C(=O)C(C)CC)=C3O (stereo partly drawn) [LALIBINONE C] | 16 µg/mL (≈ 44.6 µM) | 64 µg/mL (≈ 179 µM) | 32 µg/mL (≈ 89.3 µM) |
| C=C(C)[C@H]1CC23C(=O)[C@@](C)(C[C@H]2C1(C)C)C(=O)C(C(=O)C(C)CC)=C3O (stereo partly drawn) [LALIBINONE D] | 16 µg/mL (≈ 44.6 µM) | 64 µg/mL (≈ 179 µM) | 32 µg/mL (≈ 89.3 µM) |
| C=C(C)[C@H]1CC23C(=O)C(C(=O)C(C)C)=C(O)[C@](C)(C[C@H]2C1(C)C)C3=O [LALIBINONE B] | 64 µg/mL (≈ 186 µM) | 64 µg/mL (≈ 186 µM) | 128 µg/mL (≈ 372 µM) |
| O=C(N[C@H](CO)[C@H](O)c1ccc([N+](=O)[O-])cc1)C(Cl)Cl [CHLORAMPHENICOL] | 2 µg/mL (≈ 6.19 µM) | 1 µg/mL (≈ 3.09 µM) | 4 µg/mL (≈ 12.4 µM) |
